These results are taken from ChEMBL document CHEMBL3046772, “Synthesis and antifeedant activity of new oxadiazolyl 3(2H)-pyridazinones” (2003).

Common to all, as to format: functional
The subject of test [1] is Ostrinia furnacalis. Kind of test: Antifeedant activity against fifth-instar larval stage of Ostrinia furnacalis (Asian corn borer) assessed as feeding deterrence index at 500 mg/kg after 24 hr by diet-choice assay. The procedure, abridged: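 Newly moulted fifth-instar larvae offered artificial diet with compound added (dissolved in acetone, mixed into diet ingredients before preparation) at 500 mg/kg versus solvent-only control diet. Five replicates of 10 larvae. After 24 h, deterrency index (%) = [(C − T)/(C + T)] × 100, where C and T are amounts of control and treated diet eaten.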

The subject of test [2] is Ostrinia furnacalis. The test can be described thus: Antifeedant activity against fifth-instar larval stage of Ostrinia furnacalis (Asian corn borer) assessed as larval weight gain at 5 mg/kg after 5 days by diet-choice assay (reference value: 43.3 +/- 20.8 mg).
The test system of test [3] is Ostrinia furnacalis. Kind of test: Antifeedant activity against fifth-instar larval stage of Ostrinia furnacalis (Asian corn borer) assessed as larval weight gain at 20 mg/kg after 5 days by diet-choice assay (reference value: 43.3 +/- 20.8 mg).
Test [4] deals with Ostrinia furnacalis. The test can be described thus: Antifeedant activity against fifth-instar larval stage of Ostrinia furnacalis (Asian corn borer) assessed as larval weight gain at 10 mg/kg after 5 days by diet-choice assay (reference value: 43.3 +/- 20.8 mg).

For `CC(C)(C)n1ncc(OCc2nnc(-c3ccccc3F)o2)c(Cl)c1=O`, the FDI in the test on Ostrinia furnacalis [1] amounted to 41.34%.
Same read-out and setting: the value for `CC(C)(C)n1ncc(OCc2nnc(-c3cc(F)c(Cl)cc3Cl)o2)c(Cl)c1=O` was 35.16%.
Regarding `CC(C)(C)n1ncc(OCc2nnc(-c3ccccc3)o2)c(Cl)c1=O`, the FDI in the test with Ostrinia furnacalis [1] is on record as 57.61%. For the same compound, the Activity in the test with Ostrinia furnacalis [2] is reported as 42.3 mg; in the test with Ostrinia furnacalis [3], 6.6 mg; in the test with Ostrinia furnacalis [4], 16.2 mg.
As to `Cc1ccc(-c2nnc(COc3cnn(C(C)(C)C)c(=O)c3Cl)o2)cc1`, in the test on Ostrinia furnacalis [1], the FDI was determined as 4.28%.
Regarding `CC(C)(C)n1ncc(OCc2nnc(-c3ccc(F)cc3)o2)c(Cl)c1=O`, the FDI in the test on Ostrinia furnacalis [1] is 51.08%.
Take `CCc1ccc(-c2nnc(COc3cnn(C(C)(C)C)c(=O)c3Cl)o2)cc1`: the FDI in the test on Ostrinia furnacalis [1] came to 40.18%.
For the compound `CC(C)(C)n1ncc(OCc2nnc(-c3ccc(Cl)cc3)o2)c(Cl)c1=O`, the FDI with Ostrinia furnacalis [1] is recorded as 46.73%.
Same read-out and setting: to `COc1ccc(-c2nnc(COc3cnn(C(C)(C)C)c(=O)c3Cl)o2)cc1` belongs 38.45%.
Take `CC(C)(C)n1ncc(OCc2nnc(-c3cccc(F)c3)o2)c(Cl)c1=O`: the FDI with Ostrinia furnacalis [1] is on record as 51.67%. Moreover, the Activity was 38.4 mg in the test with Ostrinia furnacalis [2], 8.7 mg in the test on Ostrinia furnacalis [3] and 22.6 mg in the test on Ostrinia furnacalis [4].
Regarding `C/C=C(\C)C(=O)O[C@H]1C[C@@H](OC(C)=O)[C@@]2(C(=O)OC)CO[C@H]3[C@@H](O)[C@@](C)([C@]45O[C@@]4(C)[C@@H]4C[C@H]5O[C@@H]5OC=C[C@@]54O)[C@H]4[C@]1(CO[C@]4(O)C(=O)OC)[C@@H]32` [AZADIRACHTIN A], the FDI in the test on Ostrinia furnacalis [1] turned out to be 59.9%. The Activity in the test on Ostrinia furnacalis [2] was 22 mg; in the test with Ostrinia furnacalis [3], 1.2 mg; in the test with Ostrinia furnacalis [4], 7.8 mg.
